From PubChem BioAssay AID493037 (Johns Hopkins Ion Channel Center, 2011)

Each compound was assayed against Potassium voltage-gated channel subfamily KQT member 2 (Rattus norvegicus) (UniProt O88943) (assay: rat KCNQ2 channel activators, dose response, cell-based, FluxOR thallium flux, mode of action (AID 493037)). Settings: KCNQ2-expressing cells, FluxOR thallium flux fluorescence.
Sequence of Potassium voltage-gated channel subfamily KQT member 2 (Rattus norvegicus) (O88943 whole entry, looked up): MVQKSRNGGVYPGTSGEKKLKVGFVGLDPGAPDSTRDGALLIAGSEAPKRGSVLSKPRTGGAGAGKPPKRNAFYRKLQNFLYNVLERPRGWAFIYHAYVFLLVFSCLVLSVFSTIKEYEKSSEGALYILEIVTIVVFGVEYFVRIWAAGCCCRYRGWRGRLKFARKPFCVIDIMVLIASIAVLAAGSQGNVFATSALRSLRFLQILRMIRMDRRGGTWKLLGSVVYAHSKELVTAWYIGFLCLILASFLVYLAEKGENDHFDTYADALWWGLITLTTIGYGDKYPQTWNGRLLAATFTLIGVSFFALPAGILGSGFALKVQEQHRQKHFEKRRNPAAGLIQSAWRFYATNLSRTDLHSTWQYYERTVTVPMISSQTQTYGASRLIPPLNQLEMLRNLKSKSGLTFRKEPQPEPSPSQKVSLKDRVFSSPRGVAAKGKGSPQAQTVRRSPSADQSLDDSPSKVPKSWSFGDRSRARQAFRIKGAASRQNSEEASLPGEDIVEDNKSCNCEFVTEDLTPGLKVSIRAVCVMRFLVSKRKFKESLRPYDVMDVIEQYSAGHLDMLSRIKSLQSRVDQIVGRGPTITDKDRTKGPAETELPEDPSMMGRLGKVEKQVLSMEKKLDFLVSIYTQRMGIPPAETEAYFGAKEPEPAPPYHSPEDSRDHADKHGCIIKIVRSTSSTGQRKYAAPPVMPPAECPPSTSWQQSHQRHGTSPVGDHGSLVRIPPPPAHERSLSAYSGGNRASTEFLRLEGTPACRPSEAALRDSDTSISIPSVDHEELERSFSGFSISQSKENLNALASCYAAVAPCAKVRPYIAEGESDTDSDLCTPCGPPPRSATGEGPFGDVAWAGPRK
Summary of the method: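 Assay system: CHO cells expressing KCNQ2 potassium channel, loaded with FluxOR dye | Also added: Potassium sulfate plus thallium sulfate stimulus, 12.5 mM each in 5x stock | Incubation: 20 min compound pre-incubation, room temperature | Technique: FluxOR thallium-flux fluorescence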
`Cc1cc(C)c(NC(=O)C2CC3CCC2C3)c(C)c1` (stereo not given) was tested, and the EC50 was 359 nM.
For `Cc1cc(C)c(NC(=O)CC(C)(C)C)c(Cl)c1`, the EC50 was 2100 nM.
Work on `Cc1ccc(C)c(NC(=O)C2CC3CCC2C3)c1` (stereo not given) yielded an EC50 of 1050 nM.
In the case of `CCCCC(=O)Nc1c(C)cc(C)cc1Cl`, the EC50 is reported as 3750 nM.
`Cc1cccc(C)c1NC(=O)C1CC2CCC1C2` (stereo not given) was tested, and the EC50 was 2050 nM.
